How the values were obtained:
Settings in all cases: in vivo
[1] = Drug uptake in Sprague-Dawley rat intervertebral disk at 11.7 to 12.3 uCi, iv after 0.5 hrs by liquid scintillation counting; assay type: ADME, organism-based
How it was run: (§1)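 Adult male Sprague-Dawley rats, 200–420 g, fed ad libitum. They got ¹²⁵I-labelled agent in saline (9.0–9.5 µCi/mg), 0.1 mL, by tail vein under ether. Five rats per time point were exsanguinated under ether. Organs were excised, rinsed, blotted and weighed. Duplicate samples were counted in a well-scintillation gamma counter (87% efficiency). Results are % administered dose/g, mean ± SEM.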

[2] = tested on: Blood; assay: Drug uptake in Sprague-Dawley rat blood at 11.7 to 12.3 uCi, iv after 0.5 hrs by liquid scintillation counting; assay type: ADME, organism-based; how it was run: as §1
[3] = Drug uptake in Sprague-Dawley rat ventricle at 11.7 to 12.3 uCi, iv after 0.5 hrs by liquid scintillation counting; assay type: ADME, organism-based, Cardiac ventricle
How it was run: (§2)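 ¹²⁵I-labelled bisquaternary dissolved in saline (26 mg/2.0 mL), 9.0–9.5 μCi/mg, given in 0.1 mL via tail vein under ether to adult male Sprague-Dawley rats (200–420 g). Rats were killed by exsanguination under ether at 0.5 or 2 h. Organs were excised, rinsed, blotted and weighed, and duplicate samples were gamma-counted in a well-scintillation counter (87% efficiency). Results are % administered dose/g, mean ± SEM, five rats.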

[4] = tested on: Pancreas; assay: Drug uptake in Sprague-Dawley rat pancreas at 11.7 to 12.3 uCi, iv after 2 hrs by liquid scintillation counting; assay type: ADME, organism-based; how it was run: as §1
[5] = Drug uptake in Sprague-Dawley rat intervertebral disk at 11.7 to 12.3 uCi, iv after 2 hrs by liquid scintillation counting; assay type: ADME, organism-based; how it was run: as §1
[6] = tested on: Liver; assay: Drug uptake in Sprague-Dawley rat liver at 11.7 to 12.3 uCi, iv after 2 hrs by liquid scintillation counting; assay type: ADME, organism-based; how it was run: as §1
[7] = Drug uptake in Sprague-Dawley rat trachea at 11.7 to 12.3 uCi, iv after 0.5 hrs by liquid scintillation counting; assay type: ADME, organism-based; how it was run: as §2
[8] = tested on: Blood; assay: Drug uptake in Sprague-Dawley rat blood at 11.7 to 12.3 uCi, iv after 2 hrs by liquid scintillation counting; assay type: ADME, organism-based; how it was run: as §1
[9] = tested on: Kidney; assay: Drug uptake in Sprague-Dawley rat kidney at 11.7 to 12.3 uCi, iv after 0.5 hrs by liquid scintillation counting; assay type: ADME, organism-based; how it was run: as §1
[10] = tested on: Brain; assay: Drug uptake in Sprague-Dawley rat brain at 11.7 to 12.3 uCi, iv after 2 hrs by liquid scintillation counting; assay type: ADME, organism-based; how it was run: as §1
[11] = tested on: Testes; assay: Drug uptake in Sprague-Dawley rat testes at 11.7 to 12.3 uCi, iv after 0.5 hrs by liquid scintillation counting; assay type: ADME, organism-based, Testis; how it was run: as §2
[12] = Drug uptake in Sprague-Dawley rat diaphragm at 11.7 to 12.3 uCi, iv after 2 hrs by liquid scintillation counting; assay type: ADME, organism-based; how it was run: as §1
[13] = tested on: Testes; assay: Drug uptake in Sprague-Dawley rat testes at 11.7 to 12.3 uCi, iv after 2 hrs by liquid scintillation counting; assay type: ADME, organism-based, Testis; how it was run: as §2
[14] = tested on: Duodenum; assay: Drug uptake in Sprague-Dawley rat duodenum at 11.7 to 12.3 uCi, iv after 0.5 hrs by liquid scintillation counting; assay type: ADME, organism-based; how it was run: as §1
[15] = tested on: Adrenal; assay: Drug uptake in Sprague-Dawley rat adrenal at 11.7 to 12.3 uCi, iv after 0.5 hrs by liquid scintillation counting; assay type: ADME, organism-based, Adrenal gland; how it was run: as §1
[16] = tested on: Duodenum; assay: Drug uptake in Sprague-Dawley rat duodenum at 11.7 to 12.3 uCi, iv after 2 hrs by liquid scintillation counting; assay type: ADME, organism-based; how it was run: as §1
[17] = Drug uptake in Sprague-Dawley rat bone marrow at 11.7 to 12.3 uCi, iv after 0.5 hrs by liquid scintillation counting; assay type: ADME, organism-based; how it was run: as §1
[18] = Drug uptake in Sprague-Dawley rat trachea at 11.7 to 12.3 uCi, iv after 2 hrs by liquid scintillation counting; assay type: ADME, organism-based; how it was run: as §2
[19] = tested on: Lung; assay: Drug uptake in Sprague-Dawley rat lung at 11.7 to 12.3 uCi, iv after 2 hrs by liquid scintillation counting; assay type: ADME, organism-based; how it was run: as §1
[20] = tested on: Brain; assay: Drug uptake in Sprague-Dawley rat brain at 11.7 to 12.3 uCi, iv after 0.5 hrs by liquid scintillation counting; assay type: ADME, organism-based; how it was run: as §1
[21] = Drug uptake in Sprague-Dawley rat auricle at 11.7 to 12.3 uCi, iv after 2 hrs by liquid scintillation counting; assay type: ADME, organism-based; how it was run: as §1
[22] = tested on: Thyroid gland; assay: Drug uptake in Sprague-Dawley rat thyroid at 11.7 to 12.3 uCi, iv after 2 hrs by liquid scintillation counting; assay type: ADME, organism-based; how it was run: as §2
[23] = tested on: Liver; assay: Drug uptake in Sprague-Dawley rat liver at 11.7 to 12.3 uCi, iv after 0.5 hrs by liquid scintillation counting; assay type: ADME, organism-based; how it was run: as §1
[24] = tested on: Pituitary gland; assay: Drug uptake in Sprague-Dawley rat pituitary at 11.7 to 12.3 uCi, iv after 0.5 hrs by liquid scintillation counting; assay type: ADME, organism-based; how it was run: as §1
[25] = tested on: Lung; assay: Drug uptake in Sprague-Dawley rat lung at 11.7 to 12.3 uCi, iv after 0.5 hrs by liquid scintillation counting; assay type: ADME, organism-based; how it was run: as §1
[26] = Drug uptake in Sprague-Dawley rat meninges at 11.7 to 12.3 uCi, iv after 2 hrs by liquid scintillation counting; assay type: ADME, organism-based; how it was run: as §1
[27] = tested on: Kidney; assay: Drug uptake in Sprague-Dawley rat kidney at 11.7 to 12.3 uCi, iv after 2 hrs by liquid scintillation counting; assay type: ADME, organism-based; how it was run: as §1
[28] = Drug uptake in Sprague-Dawley rat auricle at 11.7 to 12.3 uCi, iv after 0.5 hrs by liquid scintillation counting; assay type: ADME, organism-based; how it was run: as §1
[29] = tested on: Adrenal; assay: Drug uptake in Sprague-Dawley rat adrenal at 11.7 to 12.3 uCi, iv after 2 hrs by liquid scintillation counting; assay type: ADME, organism-based, Adrenal gland; how it was run: as §1
[30] = tested on: Thyroid gland; assay: Drug uptake in Sprague-Dawley rat thyroid at 11.7 to 12.3 uCi, iv after 0.5 hrs by liquid scintillation counting; assay type: ADME, organism-based; how it was run: as §2
[31] = Drug uptake in Sprague-Dawley rat meninges at 11.7 to 12.3 uCi, iv after 0.5 hrs by liquid scintillation counting; assay type: ADME, organism-based; how it was run: as §1
[32] = tested on: Spleen; assay: Drug uptake in Sprague-Dawley rat spleen at 11.7 to 12.3 uCi, iv after 2 hrs by liquid scintillation counting; assay type: ADME, organism-based; how it was run: as §2
[33] = tested on: Pancreas; assay: Drug uptake in Sprague-Dawley rat pancreas at 11.7 to 12.3 uCi, iv after 0.5 hrs by liquid scintillation counting; assay type: ADME, organism-based; how it was run: as §1
[34] = tested on: Spleen; assay: Drug uptake in Sprague-Dawley rat spleen at 11.7 to 12.3 uCi, iv after 0.5 hrs by liquid scintillation counting; assay type: ADME, organism-based; how it was run: as §2
[35] = Drug uptake in Sprague-Dawley rat diaphragm at 11.7 to 12.3 uCi, iv after 0.5 hrs by liquid scintillation counting; assay type: ADME, organism-based; how it was run: as §1
[36] = Drug uptake in Sprague-Dawley rat bone marrow at 11.7 to 12.3 uCi, iv after 2 hrs by liquid scintillation counting; assay type: ADME, organism-based; how it was run: as §1
[37] = Drug uptake in Sprague-Dawley rat ventricle at 11.7 to 12.3 uCi, iv after 2 hrs by liquid scintillation counting; assay type: ADME, organism-based, Cardiac ventricle; how it was run: as §2
[38] = tested on: Pituitary gland; assay: Drug uptake in Sprague-Dawley rat pituitary at 11.7 to 12.3 uCi, iv after 2 hrs by liquid scintillation counting; assay type: ADME, organism-based; how it was run: as §1

With `C[N+](C)(C)Cc1ccc(C[N+](C)(C)C)c([125I])c1.[I-].[I-]` the Drug uptake [1] was 0.607 % ID/g, the Drug uptake [2] was 0.277 % ID/g and the Drug uptake [3] was 0.121 % ID/g. For the same compound, the Drug uptake [4] was 0.03 % ID/g, the Drug uptake [5] was 0.087 % ID/g and the Drug uptake [6] was 0.085 % ID/g. For the same compound, the Drug uptake [7] was 0.798 % ID/g, the Drug uptake [8] was 0.015 % ID/g and the Drug uptake [9] was 3.305 % ID/g. The Drug uptake [10] was 0.038 % ID/g, the Drug uptake [11] was 0.076 % ID/g and the Drug uptake [12] was 0.022 % ID/g. The Drug uptake [13] was 0.034 % ID/g, the Drug uptake [14] was 0.085 % ID/g and the Drug uptake [15] was 0.094 % ID/g. The Drug uptake [16] was 0.033 % ID/g, the Drug uptake [17] was 0.132 % ID/g and the Drug uptake [18] was 0.089 % ID/g. The Drug uptake [19] was 0.087 % ID/g, the Drug uptake [20] was 0.044 % ID/g and the Drug uptake [21] was 0.108 % ID/g. For the same compound, the Drug uptake [22] was 0.06 % ID/g, the Drug uptake [23] was 0.129 % ID/g and the Drug uptake [24] was 0.118 % ID/g. For the same compound, the Drug uptake [25] was 0.257 % ID/g, the Drug uptake [26] was 0.658 % ID/g and the Drug uptake [27] was 1.834 % ID/g. For the same compound, the Drug uptake [28] was 0.203 % ID/g, the Drug uptake [29] was 0.043 % ID/g and the Drug uptake [30] was 0.095 % ID/g. For the same compound, the Drug uptake [31] was 0.467 % ID/g, the Drug uptake [32] was 0.094 % ID/g and the Drug uptake [33] was 0.075 % ID/g. For the same compound, the Drug uptake [34] was 0.137 % ID/g, the Drug uptake [35] was 0.08 % ID/g and the Drug uptake [36] was 0.078 % ID/g. It also gave a Drug uptake [37] of 0.018 % ID/g and a Drug uptake [38] of 0.082 % ID/g.
